This passage reports inhibition, IC50 and Activity results from ChEMBL document CHEMBL5653620, “Activating the Wnt/β-Catenin Pathway for the Treatment of Melanoma--Application of LY2090314, a Novel Selective Inhibitor of Glycogen Synthase Kinase-3” (PLoS One, 2015).

The source made the active and inactive calls. No cut-off for these calls is given here.

In experiment [1] the target is Glycogen synthase kinase-3 (Homo sapiens) (UniProt P49840+P49841). The experiment in a line: Inhibition of GSK3 in human A-375 cells harbouring TCF/LEF luciferase reporter gene assessed as increase in wnt signaling incubated for 5 hrs by Bright-Glo luciferase assay. Format: cell-based. The method in brief:
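A375 cells carried a lentiviral TCF/LEF-responsive luciferase reporter, selected with puromycin 1 μg/ml for 3 days. Cells were seeded at 10,000 per well and moved to 2% FBS medium. Agents were given at 0.5 nmol/L–1 μmol/L for 5 h, and luciferase was read with Bright-Glo substrate.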
On the technique in general: A reporter such as luciferase makes a cellular process visible.

The test system of experiment [2] is A-375. The experiment in a line: Antiproliferative activity against human A-375 cells harboring BRAF V600E mutation assessed as reduction in cell viability incubated for 72 hrs by CellTitre-Glo assay. Format: functional, cell-based. Particulars: A-375, 72 h. The method in brief: (§1)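 Cells seeded at 2,000 per well and left to adhere overnight. After 24 h, medium was switched to growth medium with 2% FBS. Test agent was added at 0.5 nmol/L to 10 μmol/L for 72 h. Viability was read by CellTiter-Glo luminescence. IC50 came from nonlinear regression sigmoidal dose-response fits.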

The subject of experiment [3] is M14. The experiment in a line: Antiproliferative activity against human M14 cells harboring BRAF V600E mutation assessed as reduction in cell viability incubated for 72 hrs by CellTitre-Glo assay. Format: functional, cell-based. Particulars: M14, 72 h. The method in brief: as §1
The nature of experiment [4]: Antiproliferative activity against human MEXF276 cells harboring BRAF V600E mutation assessed as reduction in cell viability incubated for 72 hrs by CellTitre-Glo assay. Format: functional, cell-based. Particulars: MEXF276, 72 h. In outline: as §1
A short description of experiment [5]: Antiproliferative activity against human MEXF462 cells harboring BRAF V600E mutation assessed as reduction in cell viability incubated for 72 hrs by CellTitre-Glo assay. Format: functional, cell-based. Particulars: MEXF462, 72 h. The method in brief: as §1
For a further experiment, the system named is SK-MEL-28. The experiment in a line: Antiproliferative activity against human SK-MEL-28 cells harboring BRAF V600E mutation assessed as reduction in cell viability incubated for 72 hrs by CellTitre-Glo assay. Format: functional, cell-based. Conditions: SK-MEL-28, 72 h. In outline:
as §1

A further experiment deals with A2058. The experiment in a line: Antiproliferative activity against human A2058 cells harboring BRAF V600E/PTEN null mutation assessed as reduction in cell viability incubated for 72 hrs by CellTitre-Glo assay. Format: functional, cell-based. Conditions: A2058, 72 h. In outline: as §1
The test system of another experiment is SK-MEL-2. The experiment in a line: Antiproliferative activity against human SK-MEL-2 cells harboring NRAS Q61R mutation assessed as reduction in cell viability incubated for 72 hrs by CellTitre-Glo assay. Format: functional, cell-based. Particulars: SK-MEL-2, 72 h. In outline:
as §1

The test system of another experiment is CHL-1. The experiment in a line: Antiproliferative activity against human CHL-1 cells assessed as reduction in cell viability incubated for 72 hrs by CellTitre-Glo assay. Format: functional, cell-based. Particulars: CHL-1, 72 h. In outline:
as §1

Experiment [6] can be described thus: Antiproliferative activity against human MEL1102 cells harboring NRAS Q61K mutation assessed as reduction in cell viability incubated for 72 hrs by CellTitre-Glo assay. Conditions: MEL1102, 72 h. Format: functional, cell-based. The method in brief:
as §1

Experiment [7] in a line: Antiproliferative activity against human MEXF1341 cells harboring NRAS Q61 mutation assessed as reduction in cell viability incubated for 72 hrs by CellTitre-Glo assay. Format: functional, cell-based. Particulars: MEXF1341, 72 h. In outline:
as §1

Experiment [8] is described as follows: Antiproliferative activity against human MEXF1792 cells harboring NRAS G13D mutation assessed as reduction in cell viability incubated for 72 hrs by CellTitre-Glo assay. Format: functional, cell-based. Conditions: MEXF1792, 72 h. The method in brief:
as §1

Experiment [9] relates to A-375. The experiment in a line: Antiproliferative activity against human A-375 cells transfected with beta-catenin shRNA assessed as reduction in cell viability incubated for 72 hrs by CellTitre-Glo assay. Format: functional, cell-based. In outline: (§2)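 A375 or M14 cells were transduced with lentiviral shRNA particles (target or control) at MOI 2 with polybrene 8 μg/ml. Puromycin selection at 2 μg/ml began 48 h later, and knockdown was checked by immunoblot. Cells were seeded at 2,000 per well in 2% FBS medium, exposed to agents for 72 h, and read by CellTiter-Glo.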

Experiment [10] concerns M14. The experiment in a line: Antiproliferative activity against human M14 cells transfected with beta-catenin shRNA assessed as reduction in cell viability incubated for 72 hrs by CellTitre-Glo assay. Format: functional, cell-based. The method in brief: as §2
The test system of experiment [11] is A-375. The experiment in a line: Antiproliferative activity against human vemurafenib-resistant A-375 cells harboring BRAF V600E mutation assessed as reduction in cell viability incubated for 72 hrs by CellTitre-Glo assay. Format: functional, cell-based. Particulars: A-375, 72 h. In outline: (§3)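 Resistant A375 or M14 lines were derived by growth in vemurafenib over 3 months. Cells were seeded at 2,000 per well and allowed to adhere overnight, then moved to 2% FBS growth medium. Agents were added at 0.5 nmol/L–10 μmol/L for 72 h. Viability was read by CellTiter-Glo, and IC50 was taken from sigmoidal nonlinear regression.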

The test system of experiment [12] is M14. The experiment in a line: Antiproliferative activity against human vemurafenib-resistant M14 cells harboring BRAF V600E mutation assessed as reduction in cell viability incubated for 72 hrs by CellTitre-Glo assay. Format: functional, cell-based. Conditions: M14, 72 h. The method in brief:
as §3

The subject of experiment [13] is A-375. The experiment in a line: Antiproliferative activity against human A-375 cells transfected with Axin1 shRNA assessed as reduction in cell viability incubated for 72 hrs by CellTitre-Glo assay. Format: functional, cell-based. In outline:
as §2

Experiment [14] relates to M14. The experiment in a line: Antiproliferative activity against human M14 cells transfected with Axin1 shRNA assessed as reduction in cell viability incubated for 72 hrs by CellTitre-Glo assay. Format: functional, cell-based. The method in brief:
as §2

Sequence of Glycogen synthase kinase-3 (Homo sapiens) (P49840 whole entry, looked up): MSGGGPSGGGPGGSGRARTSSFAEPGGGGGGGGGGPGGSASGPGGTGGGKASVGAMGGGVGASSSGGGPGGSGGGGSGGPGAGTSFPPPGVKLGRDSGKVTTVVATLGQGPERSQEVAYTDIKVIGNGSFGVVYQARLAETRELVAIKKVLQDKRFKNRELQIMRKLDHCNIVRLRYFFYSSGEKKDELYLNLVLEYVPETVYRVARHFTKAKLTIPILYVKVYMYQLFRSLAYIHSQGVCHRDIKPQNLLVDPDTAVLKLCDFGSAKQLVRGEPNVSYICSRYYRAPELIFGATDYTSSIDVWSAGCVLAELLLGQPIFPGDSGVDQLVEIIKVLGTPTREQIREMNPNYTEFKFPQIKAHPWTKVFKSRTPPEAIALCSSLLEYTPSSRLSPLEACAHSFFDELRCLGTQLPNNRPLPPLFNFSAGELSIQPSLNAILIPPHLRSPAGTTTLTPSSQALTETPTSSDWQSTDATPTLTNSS
Sequence of Glycogen synthase kinase-3 (Homo sapiens) (P49841 whole entry, looked up): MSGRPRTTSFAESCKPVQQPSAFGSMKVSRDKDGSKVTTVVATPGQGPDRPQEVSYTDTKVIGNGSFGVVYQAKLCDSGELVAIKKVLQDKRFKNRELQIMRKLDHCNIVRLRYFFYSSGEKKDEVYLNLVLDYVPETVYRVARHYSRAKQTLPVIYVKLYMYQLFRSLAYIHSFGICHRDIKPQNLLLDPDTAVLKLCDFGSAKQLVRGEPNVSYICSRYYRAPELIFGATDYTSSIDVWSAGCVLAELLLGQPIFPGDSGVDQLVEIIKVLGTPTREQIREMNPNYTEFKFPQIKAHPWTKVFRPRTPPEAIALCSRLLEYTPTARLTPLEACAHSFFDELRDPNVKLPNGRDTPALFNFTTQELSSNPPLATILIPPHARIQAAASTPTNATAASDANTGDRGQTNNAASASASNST

For orientation: IC50 means the concentration that gives 50% inhibition. For `CC(=O)O/N=C1/C(=C2/C(=O)Nc3cc(Br)ccc32)Nc2ccccc21` [6-BROMOINDIRUBIN-3'-ACETOXIME], the inhibition entry in experiment [1] is “Active”. Also, the IC50 is 914 nM in the experiment with A-375 [2]; 646 nM in the experiment on M14 [3]; 954 nM in experiment [4]; 605 nM in experiment [5]; over 5000 nM with SK-MEL-28; 361 nM in the experiment with A2058. In addition, the IC50 was found to be 942 nM in the experiment on SK-MEL-2; 1460 nM in the experiment on CHL-1; 750 nM in experiment [6]; 1150 nM in experiment [7]; 4940 nM in experiment [8].

Take `CCCS(=O)(=O)Nc1ccc(F)c(C(=O)c2c[nH]c3ncc(-c4ccc(Cl)cc4)cc23)c1F` [VEMURAFENIB]: the IC50 in the experiment with A-375 [2] was 102 nM; with M14 [3], 88 nM; in the experiment on SK-MEL-2 it was over 10000 nM; with CHL-1, over 10000 nM; in [6], 1260 nM; in the experiment on A-375 [11] it was 5480 nM. Further, the IC50 with M14 [12] came to 3860 nM. In addition, the result with A-375 [9], in the experiment with M14 [10], with A-375 [13] and in the experiment on M14 [14] was Active.

In the case of `Nc1nc2ccc(OC(F)(F)F)cc2s1`, the inhibition result in experiment [1] is “Active”.
